The results in this text go back to ChEMBL document CHEMBL1140291, “Quinic acid derivatives as sialyl Lewis(x)-mimicking selectin inhibitors: design, synthesis, and crystal structure in complex with E-selectin” (J Med Chem, 2005).

Some results are limits rather than exact numbers.

One data set deals with T1, P-selectin (Homo sapiens, UniProt P16109).
T1 sequence (P16109 whole entry): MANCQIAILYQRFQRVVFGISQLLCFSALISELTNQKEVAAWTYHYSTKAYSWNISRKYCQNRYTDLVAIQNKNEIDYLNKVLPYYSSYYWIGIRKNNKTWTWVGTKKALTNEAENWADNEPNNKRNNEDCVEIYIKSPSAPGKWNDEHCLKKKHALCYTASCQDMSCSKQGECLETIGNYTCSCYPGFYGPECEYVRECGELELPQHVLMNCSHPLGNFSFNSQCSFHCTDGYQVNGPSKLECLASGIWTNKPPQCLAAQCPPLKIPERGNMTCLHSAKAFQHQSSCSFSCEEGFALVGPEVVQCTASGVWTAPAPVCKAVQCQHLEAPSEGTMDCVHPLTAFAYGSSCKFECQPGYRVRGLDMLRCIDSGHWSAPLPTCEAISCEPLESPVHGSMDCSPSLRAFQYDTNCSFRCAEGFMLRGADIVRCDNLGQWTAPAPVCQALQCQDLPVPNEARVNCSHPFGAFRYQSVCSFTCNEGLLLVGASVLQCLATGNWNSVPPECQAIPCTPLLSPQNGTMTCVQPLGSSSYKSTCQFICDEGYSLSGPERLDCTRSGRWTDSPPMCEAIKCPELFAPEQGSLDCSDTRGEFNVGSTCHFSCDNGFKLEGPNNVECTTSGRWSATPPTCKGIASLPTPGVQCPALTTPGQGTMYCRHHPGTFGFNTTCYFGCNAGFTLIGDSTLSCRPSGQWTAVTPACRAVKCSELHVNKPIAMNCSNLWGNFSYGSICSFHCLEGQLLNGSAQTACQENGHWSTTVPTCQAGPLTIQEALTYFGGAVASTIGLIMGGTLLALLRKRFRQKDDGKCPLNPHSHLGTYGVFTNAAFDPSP
The data set is described as follows: Inhibitory concentration against selectin P in Biacore assay. The method, boiled down: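 SPR at 25 °C. Biotinylated monomeric truncated human PSGL-1 (19ek) was immobilised on a streptavidin chip. Compounds were preincubated 1 h with 500 nM monomeric P-selectin (P-LE) in HEPES/NaCl/1 mM CaCl2/MgCl2/0.05% P40/10% DMSO, then injected at 0–6 mM in duplicate, at least two runs. IC50 was extrapolated from the RU vs concentration plot after blank and reference subtraction.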

The nature of data set [1]: (§1) Anti-inflammatory activity as selectin-mediated rolling of human neutrophils on stimulated human umbilical vein endothelial cells. It counts as functional, cell-based. The conditions noted are these: endothelial cell. In short, it runs like this:
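Parallel plate flow chamber; human neutrophils rolled over confluent HUVEC monolayers activated with […] just before the run to raise surface P-selectin. Rolling cells counted by digital imaging/videotape, averaged over 10 fields on each of three monolayers per test article. Active compounds titrated for IC50. Glycyrrhizin trisodium salt as positive control.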

The nature of data set [2]: Maximum concentration observed in rat ( 20 mg/kg iv ). It counts as ADME, organism-based. The arrangement: dose 20 mg/kg, route intravenous. As to conditions: in vivo. In short, it runs like this: (§2)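 Single 20 mg/kg iv bolus (10 mg/mL in 50% DMSO/50% PEG400). Blood drawn at 5 min and 0.5, 0.75, 1, 2, 4, 7, 24 h, with saline replacing lost volume. Plasma precipitated with CH3CN and analysed by LC/MS. Linear trapezoid noncompartmental analysis.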

Data set [3] can be described thus: Area under curve in rat ( 20 mg/kg iv ). Format: ADME, organism-based. Details: dose 20 mg/kg, route intravenous. As to conditions: in vivo. The method, boiled down:
as §2

Data set [4] in a line: Clearance observed in rat ( 20 mg/kg iv ). The conditions noted are these: in vivo. The arrangement: dose 20 mg/kg, route intravenous. Format: ADME, organism-based. The method, boiled down: as §2
Data set [5] is described as follows: as §1. Format: functional, cell-based. As to conditions: endothelial cell. In short, it runs like this: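 Parallel plate flow chamber; human neutrophils rolled over confluent HUVEC monolayers activated with […] just before the run to raise surface P-selectin. Rolling cells counted by digital imaging/videotape, averaged over 10 fields on each of three monolayers per test article. Glycyrrhizin trisodium salt as positive control.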
This is another data set of the same source.

For the molecule `O=C(O)[C@]1(OCc2ccc(-c3ccccc3C(F)(F)F)cc2)C[C@@H](O)[C@@H](O)[C@H](O)C1`, the IC50 (in general, the concentration at which inhibition is half-maximal) on P-selectin stood at 10000 µM; in data set [1], 625 µM. The Cmax – broadly, the highest concentration seen after dosing – in data set [2] amounted to 212 µM. The AUC (usually concentration integrated over time) in data set [3] was 219 µM·h. Also, in data set [4], the clearance (in general, a measure of how efficiently the substance is removed, as volume per time) amounted to 4 mL/min/kg.

Turning to `O=C(O)[C@]1(OCc2ccccc2-c2cccc3c2Sc2ccccc2S3)C[C@@H](O)[C@@H](O)[C@H](O)C1`, the IC50 in data set [5] was 1000 µM; against P-selectin, not above 2 µM.
